# ChEMBL document CHEMBL1150627, “Diterpenes from the roots of Euphorbia kansui and their in vitro effects on the cell division of Xenopus” (2002)
# Active and inactive are the calls of the source. The rule behind the calls is not given here.
# Test system: not listed separately
# Assay: Induction of cleavage arrest in embryonic cells of Xenopus laevis stage 8 blastulae at 0.5 ug/mL after 20 hrs by animal cap assay
# Format: functional
# Outline: (§1)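 Single inner-surface cells taken from animal caps of X. laevis stage 8 blastulae, freed in Ca/Mg-free medium (50 mM phosphate, 35 mM NaCl, 1 mM KCl, pH 7.0). Two or three cells per well in NAM/2 with 2 mg/mL γ-globulin, non-nutritive. Test concentrations 0.1, 0.5, 2, 10, 50 and 200 µg/mL. Cultured 20 h at 25 °C. Read-out: percentage of cells with cleavage arrest.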
row,SMILES,Activity [%]
1,CCCCC/C=C/C=C/C(=O)O[C@H]1C(C)=C[C@]23C(=O)[C@@H](C=C(COC(C)=O)[C@@H](O)[C@]12O)[C@H]1[C@@H](C[C@H]3C)C1(C)C,>75
2,CCCCC/C=C\C=C\C(=O)OCC1=C[C@@H]2C(=O)[C@]3(C=C(C)[C@H](O)[C@@]3(O)[C@@H]1O)[C@H](C)C[C@@H]1[C@H]2C1(C)C,>75
3,CCCCC/C=C/C=C/C(=O)O[C@@H]1C(CO)=C[C@@H]2C(=O)[C@]3(C=C(C)[C@H](O)[C@@]13O)[C@H](C)C[C@@H]1[C@H]2C1(C)C,>75
4,CCCCC/C=C\C=C\C(=O)O[C@H]1C(C)=C[C@]23C(=O)[C@@H](C=C(CO)[C@@H](OC(C)=O)[C@]12O)[C@H]1[C@@H](C[C@H]3C)C1(C)C,>75
5,CCCCC/C=C\C=C\C(=O)O[C@H]1C(C)=C[C@]23C(=O)[C@@H](C=C(COC(C)=O)[C@@H](O)[C@]12O)[C@H]1[C@@H](C[C@H]3C)C1(C)C,>75
6,CCCCC/C=C/C=C/C(=O)OCC1=C[C@@H]2C(=O)[C@]3(C=C(C)[C@H](O)[C@@]3(O)[C@@H]1O)[C@H](C)C[C@@H]1[C@H]2C1(C)C,>75
7,CCCCC/C=C\C=C\C(=O)O[C@H]1C(C)=C[C@]23C(=O)[C@@H](C=C(CO)[C@@H](O)[C@]12O)[C@H]1[C@@H](C[C@H]3C)C1(C)C,>75
8,CCCCC/C=C/C=C/C(=O)O[C@H]1C(C)=C[C@]23C(=O)[C@@H](C=C(CO)[C@@H](O)[C@]12O)[C@H]1[C@@H](C[C@H]3C)C1(C)C,>75
9,CCCCCCCCCC(=O)OCC1=C[C@@H]2C(=O)[C@]3(C=C(C)[C@H](O)[C@@]3(O)[C@@H]1O)[C@H](C)C[C@@H]1[C@H]2C1(C)C,>75

# Species on record: Xenopus laevis
# Assay: Induction of cleavage arrest in embryonic cells of Xenopus laevis stage 8 blastulae after 20 hrs by animal cap assay
# Format: functional, cell-based
# Outline: as §1
row,SMILES,Activity
1,C=C1[C@H](OC(C)=O)[C@@H](OC(=O)c2ccccc2)[C@@H](OC(C)=O)C(C)(C)[C@H]2O[C@](O)([C@H](C)C2=O)[C@@]2(OC(C)=O)C[C@H](C)[C@H](OC(C)=O)[C@@H]2[C@H]1OC(C)=O,inactive
2,C=C1[C@H](OC(=O)c2ccccc2)[C@H]2[C@@H](OC(C)=O)[C@](C)(O)[C@H](OC(C)=O)[C@]2(O)C(=O)[C@@H](C)[C@H]2O[C@@H]2C(C)(C)C(=O)[C@H](O)[C@H]1OC(=O)c1ccccc1,inactive
